Holding throughout (type): ADME
Series [1] concerns Liver microsome. Kind of series: Drug metabolism in human liver microsomes assessed as T-5224 hydroxyl O-glucuronide formation at 10 uM after 10 mins in presence of beta-estradiol by HPLC method. A digest of the protocol:
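Pooled liver microsomes (0.5 mg protein/mL) with 10 μM T-5224, 2 mM UDPGA and β-estradiol at 0–500 μM, 2% DMSO, in 50 mM Tris-HCl pH 7.5, 8 mM MgCl2 and alamethicin. Incubated 10 min at 37°C, stopped with acetonitrile. Glucuronides measured by HPLC at 290 nm; mean ± SD, n = 3.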

In series [2] the target is Cytochrome P450 2E1 (Homo sapiens, UniProt P05181). Kind of series: Drug metabolism assessed as human CYP2E1-mediated metabolite formation at 2 uM after 30 mins by HPLC method. The following applies: recombinant enzyme, 0.5 h. In outline:
(§1)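 Each recombinant human P450 was used at 50 pmol/mL with an NADPH-generating system and 2 μM 14C-T-5224 (0.5% DMSO final). Buffer was 100 mM Tris-HCl pH 7.5, except 100 mM potassium phosphate pH 7.4 for CYP2A6 and CYP2C9*1. Incubation ran 30 min at 37°C and was stopped with acetonitrile/methanol. Radioactive metabolite peaks were detected by C18 HPLC.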

In series [3] the target is T1, UDP-glucuronosyltransferase 1A1 (Homo sapiens, UniProt P22309).
T1 sequence (P22309 whole entry): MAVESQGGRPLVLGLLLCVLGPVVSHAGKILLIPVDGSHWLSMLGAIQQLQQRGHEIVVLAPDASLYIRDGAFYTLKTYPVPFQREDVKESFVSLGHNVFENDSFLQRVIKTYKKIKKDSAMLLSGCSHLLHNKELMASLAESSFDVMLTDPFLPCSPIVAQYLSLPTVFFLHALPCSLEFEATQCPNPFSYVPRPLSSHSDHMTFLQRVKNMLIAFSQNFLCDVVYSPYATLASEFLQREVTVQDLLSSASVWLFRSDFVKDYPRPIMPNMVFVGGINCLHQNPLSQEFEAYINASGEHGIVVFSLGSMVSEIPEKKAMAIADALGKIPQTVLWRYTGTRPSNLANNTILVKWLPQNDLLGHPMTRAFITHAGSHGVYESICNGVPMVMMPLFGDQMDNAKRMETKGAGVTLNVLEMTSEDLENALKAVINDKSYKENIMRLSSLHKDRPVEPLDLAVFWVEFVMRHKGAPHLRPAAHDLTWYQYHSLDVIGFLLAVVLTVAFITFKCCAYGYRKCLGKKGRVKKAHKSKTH
The series can be described thus: Drug metabolism assessed as Vmax/Km ratio for human UGT1A1-mediated T-5224 hydroxyl O-glucuronide formation per mg protein after 10 to 60 mins in presence of UDP-glucuronic acid by HPLC method. Conditions: recombinant enzyme. In outline:
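Kinetics used recombinant UGT1A1, 1A3 or 1A8 (0.1 mg protein/mL) with T-5224 at 1–50 μM, 2 mM UDPGA and 60 min at 37°C, in triplicate. G2/G3 were measured by HPLC at 290 nm and fitted to a substrate-inhibition model (Vmax, Km, Ksi). UGT content was quantified by immunoblot, and kcat = Vmax/E0 was derived from it.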

Series [4] concerns the target T2, Cytochrome P450 2A6 (Homo sapiens, UniProt P11509).
T2 sequence (P11509 whole entry): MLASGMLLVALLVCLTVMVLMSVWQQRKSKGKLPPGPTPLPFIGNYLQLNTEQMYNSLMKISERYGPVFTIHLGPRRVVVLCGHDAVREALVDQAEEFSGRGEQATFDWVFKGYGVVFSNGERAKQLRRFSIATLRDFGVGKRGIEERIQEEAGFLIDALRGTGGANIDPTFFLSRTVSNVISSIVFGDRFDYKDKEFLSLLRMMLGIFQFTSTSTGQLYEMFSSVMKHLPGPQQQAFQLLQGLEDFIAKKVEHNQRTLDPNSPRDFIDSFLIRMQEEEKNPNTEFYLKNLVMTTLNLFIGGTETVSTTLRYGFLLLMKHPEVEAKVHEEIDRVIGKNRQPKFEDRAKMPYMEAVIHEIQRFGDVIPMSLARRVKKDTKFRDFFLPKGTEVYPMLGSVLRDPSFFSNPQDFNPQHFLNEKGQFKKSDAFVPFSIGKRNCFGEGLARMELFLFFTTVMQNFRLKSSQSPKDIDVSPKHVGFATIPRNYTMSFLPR
Kind of series: Drug metabolism assessed as human CYP2A6-mediated metabolite formation at 2 uM after 30 mins by HPLC method. The following applies: recombinant enzyme, 0.5 h. A digest of the protocol: as §1

Series [5] deals with T3, UDP-glucuronosyltransferase 1A3 (Homo sapiens, UniProt P35503).
T3 sequence (P35503 whole entry): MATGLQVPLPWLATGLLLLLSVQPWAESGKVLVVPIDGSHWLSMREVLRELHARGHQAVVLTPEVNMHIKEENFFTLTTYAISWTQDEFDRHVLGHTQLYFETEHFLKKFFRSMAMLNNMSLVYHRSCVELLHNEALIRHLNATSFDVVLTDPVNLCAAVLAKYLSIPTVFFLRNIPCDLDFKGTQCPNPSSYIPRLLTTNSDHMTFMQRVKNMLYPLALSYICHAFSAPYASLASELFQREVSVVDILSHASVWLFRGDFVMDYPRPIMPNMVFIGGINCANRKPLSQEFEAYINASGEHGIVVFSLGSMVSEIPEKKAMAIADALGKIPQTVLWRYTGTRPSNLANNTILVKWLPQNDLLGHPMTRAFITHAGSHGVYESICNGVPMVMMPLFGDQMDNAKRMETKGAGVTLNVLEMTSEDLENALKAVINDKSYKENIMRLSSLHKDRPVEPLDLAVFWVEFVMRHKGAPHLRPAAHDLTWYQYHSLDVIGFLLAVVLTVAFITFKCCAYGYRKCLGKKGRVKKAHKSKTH
Kind of series: Substrate inhibition of human UGT1A3-mediated T-5224 acyl O-glucuronide formation after 10 to 60 mins in presence of UDP-glucuronic acid by HPLC method. A digest of the protocol: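 Recombinant human UGT1A1, UGT1A3 or UGT1A8 from baculovirus-infected insect cells (0.1 mg protein/mL) in 50 mM Tris-HCl pH 7.5, 8 mM MgCl2, alamethicin, 2% DMSO. T-5224 at 1–50 μM with 2 mM UDPGA for 60 min at 37°C. HPLC with UV at 290 nm. Triplicates fitted to a substrate-inhibition model. kcat uses UGT content quantified by immunoblot against recombinant UGT1A1/UGT2B4 standards.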

The subject of series [6] is Liver microsome. Kind of series: Drug metabolism in pooled human liver microsomes assessed as T-5224 hydroxyl O-glucuronide formation in presence of UDPGA by LC-MS/MS method.

The results in this text go back to ChEMBL document CHEMBL3526015, “Metabolism of the c-Fos/activator protein-1 inhibitor T-5224 by multiple human UDP-glucuronosyltransferase isoforms” (Drug Metab Dispos, 2011).

Molecules are shown by their SMILES.

Sequence of Cytochrome P450 2E1 (P05181 whole entry): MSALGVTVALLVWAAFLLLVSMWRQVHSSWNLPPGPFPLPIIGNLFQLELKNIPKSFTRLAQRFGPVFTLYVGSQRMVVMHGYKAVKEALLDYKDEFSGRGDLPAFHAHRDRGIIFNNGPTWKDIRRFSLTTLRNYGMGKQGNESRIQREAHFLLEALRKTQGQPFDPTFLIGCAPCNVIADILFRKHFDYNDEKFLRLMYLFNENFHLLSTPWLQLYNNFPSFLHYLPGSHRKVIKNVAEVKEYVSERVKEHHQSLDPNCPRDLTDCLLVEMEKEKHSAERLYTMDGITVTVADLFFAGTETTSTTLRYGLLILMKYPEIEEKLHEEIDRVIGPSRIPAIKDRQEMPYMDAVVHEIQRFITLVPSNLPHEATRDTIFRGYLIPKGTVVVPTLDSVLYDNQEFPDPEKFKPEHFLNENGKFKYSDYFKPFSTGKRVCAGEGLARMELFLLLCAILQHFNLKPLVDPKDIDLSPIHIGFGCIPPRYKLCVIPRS

For the compound `O=C(O)CCc1cc(C(=O)c2ccc(OC3CCCC3)cc2O)ccc1OCc1ccc2c(O)noc2c1`, the Drug metabolism result in series [1] is reported as “metabolite_detected”; in series [2] it was “metabolite_not_detected”; in series [4], “metabolite_not_detected”; in series [6], “metabolite_detected”. For the same compound, the Vmax/Km in series [3] was 26.2 µL/min. Besides, in series [5], the Ki was 13.5 µM.
